SMILES strings stand for the structures. Bounds are passed on as bounds.

The subject of one data set is Hemozoin. Description: Inhibition of Beta-hematin assessed as bis-pyridyl-Fe(III)PPIX complex formation incubated for 5 hrs by NP40 detergent-mediated colorimetric assay.
The next data set concerns HepG2. Description: (§1) Cytotoxicity against human HepG2 cells assessed as reduction in cell viability incubated for 72 hrs by CellTiter-Glo assay. The format is toxicity, cell-based. To be noted: hepg2, 72 h.
In data set [1] the test system is Plasmodium falciparum. Kind of data set: Antiplasmodial activity against asexual blood stage Plasmodium falciparum 3D7 infected in human RBC assessed as parasite growth inhibition incubated for 72 hrs by SYBR Green dye based fluorescence assay. The format is functional, organism-based. The method in brief: (§2)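 Blood-stage cultures at 2% hematocrit, human O+ RBCs, RPMI 1640 + 25 mM HEPES, 0.5% Albumax-I, 23 mM bicarbonate, 92 μM hypoxanthine. Start at 0.5% parasitemia; 72 h at 37°C, 5% CO₂; freeze-thaw, then SYBR Green in saponin/Triton lysis buffer, 4 h RT dark; fluorescence ex 485/em 535 nm. 10-point curves, technical duplicates or triplicates, final 0.5% DMSO; four-parameter fit gives EC₅₀; mean ± std dev of biological replicates.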

Data set [2] concerns Plasmodium falciparum. Kind of data set: Antiplasmodial activity against drug resistant Plasmodium falciparum Dd2 infected in human RBC assessed as parasite growth inhibition incubated for 72 hrs by SYBR Green dye based fluorescence assay. The format is functional, organism-based. Summed up:
as §2

The nature of data set [3]: as §1. The format is toxicity, cell-based. The following applies: HepG2 cells.
Where [4] appears, read: Plasmodium falciparum, 3D7, Erythrocyte, 72 h.
The mark [5] stands for this setting: Plasmodium falciparum, Dd2, Erythrocyte, 72 h.

With `Cc1cc(Nc2ccc3ccccc3c2)n2ncnc2n1`, the half-inhibitory concentration (IC50) with Hemozoin is > 1000 µM.

For the molecule `CCc1ccccc1N(C)C(=O)C(c1cncnc1)N(Cc1cccc(C(F)(F)F)c1)C1CC1` (racemic), in the data set on HepG2, the 50% cytotoxic concentration (CC50) is > 25 µM. The concentration for a half-maximal effect (EC50) was 0.24 µM with Plasmodium falciparum [1] (setting [4]) and 0.57 µM in the data set with Plasmodium falciparum [2] (setting [5]).

Regarding `Cc1ncc(C(C(=O)N(C)c2ccccc2C)N(Cc2cccc(C(F)(F)F)c2)C2CC2)cn1` (racemic), the CC50 in the data set with HepG2 is > 30 µM. The concentration giving a half-maximal response (EC50) was 7.5 µM in the data set with Plasmodium falciparum [1] (setting [4]) and 7.7 µM with Plasmodium falciparum [2] (setting [5]).

As to `Cc1ccccc1-n1nnnc1C(c1cccnc1)N(C)Cc1cc(C(F)(F)F)ccc1F` (racemic), the EC50 in the data set with Plasmodium falciparum [1] (setting [4]) was found to be 1 µM; with Plasmodium falciparum [2] (setting [5]), 2.5 µM.

As for `COc1ccc(C(F)(F)F)cc1CN(C)C(c1cccnc1)c1nnnn1-c1ccccc1C` (racemic), the EC50 in the data set with Plasmodium falciparum [1] (setting [4]) stood at 1.3 µM; in the data set with Plasmodium falciparum [2] (rbc), 3.7 µM.

On to `Cc1ccccc1-n1nnnc1C(c1cncnc1)N(Cc1cc(F)cc(C(F)(F)F)c1)C1CC1` (racemic), for which the 50% cytotoxic concentration (CC50) at 72 h in data set [3] came out at 36 µM. Also, the results for the concentration giving a half-maximal response (EC50) with Plasmodium falciparum [1] (setting [4]) and in the data set on Plasmodium falciparum [2] (rbc) were 0.37 µM and 1.2 µM, respectively.

As to `COc1ccccc1CN(C)C(c1ccccc1)c1nnnn1-c1ccccc1C` (racemic), the EC50 was found to be 9.7 µM in the data set with Plasmodium falciparum [1] (setting [4]) and 10 µM in the data set on Plasmodium falciparum [2] (setting [5]).

In the case of `Cc1ccccc1-n1nnnc1C(c1cccnc1)N(Cc1cc(C(F)(F)F)ccc1F)C1CC1` (racemic), the EC50 with Plasmodium falciparum [1] (setting [4]) is 0.6 µM; in the data set with Plasmodium falciparum [2] (setting [5]), 0.67 µM.

For `COc1ccc(Br)cc1CN(C)C(c1ccccc1)c1nnnn1-c1ccccc1C` (racemic), in the data set with Hemozoin, the IC50 is > 1000 µM. The 50% cytotoxic concentration (CC50) in the data set on HepG2 is > 30 µM. Besides, the values for the EC50 in the data set with Plasmodium falciparum [1] (rbc) and in the data set on Plasmodium falciparum [2] (setting [5]) were 3.5 µM and 5.4 µM, respectively.

For the molecule `Cc1ccccc1-n1nnnc1C(c1cncnc1)N(Cc1ccc(F)c(C(F)(F)F)c1)C1CC1` (racemic), the EC50 is 0.47 µM with Plasmodium falciparum [1] (setting [4]) and 0.68 µM with Plasmodium falciparum [2] (setting [5]).

As for `CCCN(C(c1cncnc1)c1nnnn1-c1ccccc1C)C1(c2cccc(C(F)(F)F)c2)CC1` (racemic), the 50% effective concentration (EC50) in the data set with Plasmodium falciparum [1] (setting [4]) came out at 0.31 µM; in the data set with Plasmodium falciparum [2] (setting [5]), 0.52 µM.

`CN(C(=O)C(c1cncnc1)N(Cc1cccc(C(F)(F)F)c1)C1CC1)c1ccccc1` (racemic): in the data set on HepG2, the 50% cytotoxic concentration (CC50) was > 30 µM. In addition, the EC50 with Plasmodium falciparum [1] (setting [4]) came out at 0.72 µM; with Plasmodium falciparum [2] (setting [5]), 2 µM.

As for `CCCN(C(C(=O)N(C)c1ccccc1C)c1cccnc1)C1(c2cccc(C(F)(F)F)c2)CC1` (racemic), the cytotoxic concentration (CC50) in the data set on HepG2 was > 15 µM. Besides, the 50% effective concentration (EC50) is 0.21 µM in the data set with Plasmodium falciparum [1] (setting [4]) and 0.33 µM in the data set with Plasmodium falciparum [2] (setting [5]).

As for `COc1ccc(C(F)(F)F)cc1CN(C)C(c1ccccc1)c1nnnn1-c1ccccc1C` (racemic), the EC50 in the data set on Plasmodium falciparum [1] (setting [4]) amounted to 1.7 µM; in the data set with Plasmodium falciparum [2] (setting [5]), 3.7 µM.

For the molecule `CN(Cc1cc(C(F)(F)F)ccc1F)C(c1cccnc1)c1nnnn1C1CCCCC1` (racemic), the 50% effective concentration (EC50) with Plasmodium falciparum [1] (setting [4]) stood at 1.7 µM; in the data set with Plasmodium falciparum [2] (setting [5]), 2.6 µM.

For the molecule `Cc1ccccc1N(C)C(=O)C(c1cccnc1)N(Cc1cccc(OC(F)(F)F)c1)C1CC1` (racemic), in the data set on HepG2, the CC50 is > 30 µM. For the same molecule, the results for the EC50 in the data set on Plasmodium falciparum [1] (setting [4]) and in the data set on Plasmodium falciparum [2] (setting [5]) were 0.32 µM and 0.52 µM, respectively.

In the case of `Cc1ccccc1-n1nnnc1C(C1CC1)N(Cc1cccc(C(F)(F)F)c1)C1CC1` (racemic), the EC50 with Plasmodium falciparum [1] (setting [4]) is 4.7 µM; in the data set with Plasmodium falciparum [2] (setting [5]), 3.2 µM.

`Cc1ncccc1C(c1nnnn1C1CC1)N(C1CC1)C1(c2cccc(C(F)(F)F)c2)CC1` (racemic): the half-maximal cytotoxic concentration (CC50) in the data set on HepG2 is > 30 µM. In addition, the EC50 in the data set on Plasmodium falciparum [1] (setting [4]) came out at 14 µM; in the data set with Plasmodium falciparum [2] (setting [5]), 16 µM.

Take `FC(F)(F)c1cccc(CN(C2CC2)C(c2cccnc2)c2nnnn2C2CC2)c1` (racemic): the half-maximal effective concentration (EC50) was determined as 1.5 µM in the data set with Plasmodium falciparum [1] (setting [4]) and 3 µM in the data set with Plasmodium falciparum [2] (setting [5]).

Regarding `Cc1ccccc1N(C)C(=O)C(c1cccnc1)N(Cc1cccc(SC(F)(F)F)c1)C1CC1` (racemic), the CC50 in the data set with HepG2 is > 30 µM. Also, the values for the 50% effective concentration (EC50) in the data set with Plasmodium falciparum [1] (setting [4]) and in the data set with Plasmodium falciparum [2] (setting [5]) were 0.31 µM and 0.39 µM, respectively.

For `CCCN(C(c1cccnc1)c1nnnn1-c1ccccc1C)C1(c2cccc(C(F)(F)F)c2)CC1` (racemic), the CC50 in the data set on HepG2 stood at 10 µM. Moreover, the EC50 stood at 0.23 µM in the data set on Plasmodium falciparum [1] (setting [4]) and 0.41 µM in the data set with Plasmodium falciparum [2] (setting [5]).

On to `Cc1ccccc1N(C)C(=O)C(c1cncnc1)N(Cc1cccc(OC(F)(F)F)c1)C1CC1` (racemic), for which the CC50 in the data set with HepG2 is > 30 µM. In addition, the EC50 was determined as 0.24 µM in the data set with Plasmodium falciparum [1] (setting [4]) and 0.59 µM with Plasmodium falciparum [2] (setting [5]).

On to `Cc1ccccc1-n1nnnc1C(c1cncnc1)N(Cc1cccc(C(F)(F)F)c1F)C1CC1` (racemic), for which the figures for the 50% effective concentration (EC50) in the data set on Plasmodium falciparum [1] (setting [4]) and with Plasmodium falciparum [2] (setting [5]) were 0.47 µM and 0.71 µM, respectively.

Turning to `Cc1ccccc1N(C)C(=O)C(c1cncnc1)N(Cc1cccc(SC(F)(F)F)c1)C1CC1` (racemic), the CC50 in the data set with HepG2 is > 30 µM. For the same molecule, the EC50 in the data set on Plasmodium falciparum [1] (setting [4]) turned out to be 0.26 µM; with Plasmodium falciparum [2] (setting [5]) it was 1 µM.

For the molecule `CCc1ccccc1N(C)C(=O)C(c1cccnc1)N(Cc1cccc(C(F)(F)F)c1)C1CC1` (racemic), in the data set on HepG2, the CC50 was > 20 µM. In addition, the figures for the 50% effective concentration (EC50) in the data set on Plasmodium falciparum [1] (setting [4]) and in the data set on Plasmodium falciparum [2] (setting [5]) were 0.19 µM and 0.48 µM, respectively.

As to `COc1ccc(C(F)(F)F)cc1CN(C)C(c1cccnc1)c1nnnn1-c1ccccc1C` (single isomer, unassigned; (+)), the EC50 in the data set on Plasmodium falciparum [1] (rbc) came out at 1.5 µM; with Plasmodium falciparum [2] (rbc), 2.5 µM.

For the molecule `Cc1ccccc1-n1nnnc1C(c1cncnc1)N(Cc1cc(F)cc(C(F)(F)F)c1)C1CC1` (single isomer, unassigned; (+)), the concentration for a half-maximal effect (EC50) in the data set on Plasmodium falciparum [1] (rbc) stood at 0.35 µM; in the data set on Plasmodium falciparum [2] (rbc), 2.5 µM.

As for `COc1ccc(Br)cc1CN(C)C(c1ccccc1)c1nnnn1-c1ccccc1C` (single isomer, unassigned; (+)), the EC50 stood at 1.5 µM in the data set with Plasmodium falciparum [1] (rbc) and 3 µM in the data set with Plasmodium falciparum [2] (rbc).

As to `COc1ccc(C(F)(F)F)cc1CN(C)C(c1cccnc1)c1nnnn1-c1ccccc1C` (single isomer, unassigned; (-)), in the data set on Plasmodium falciparum [2] (rbc), the EC50 amounted to 1.7 µM.

Turning to `Cc1ccccc1-n1nnnc1C(c1cncnc1)N(Cc1cc(F)cc(C(F)(F)F)c1)C1CC1` (single isomer, unassigned; (-)), the cytotoxic concentration (CC50) with HepG2 was > 30 µM. The figures for the EC50 in the data set with Plasmodium falciparum [1] (rbc) and in the data set with Plasmodium falciparum [2] (rbc) were 0.42 µM and 2.6 µM, respectively.

In the case of `COc1ccc(Br)cc1CN(C)C(c1ccccc1)c1nnnn1-c1ccccc1C` (single isomer, unassigned; (-)), the EC50 with Plasmodium falciparum [1] (rbc) came to 4.4 µM; with Plasmodium falciparum [2] (rbc), 4 µM.

As for `O[C@@H](c1cc(C(F)(F)F)nc2c(C(F)(F)F)cccc12)[C@H]1CCCCN1` [(S,R)-MEFLOQUINE], the concentration for half-maximal inhibition (IC50) in the data set with Hemozoin is 60 µM.

For the molecule `CCN(CC)Cc1cc(Nc2ccnc3cc(Cl)ccc23)ccc1O` [AMODIAQUINE], the half-inhibitory concentration (IC50) in the data set on Hemozoin was 8.6 µM.

Take `C[C@H]1[C@H](OC(=O)CCC(=O)O)O[C@@H]2O[C@@]3(C)CC[C@H]4[C@H](C)CC[C@@H]1[C@@]24OO3` [ARTESUNATE]: the concentration for half-maximal inhibition (IC50) in the data set with Hemozoin is > 1000 µM.

For the molecule `C[C@H]1c2cccc(O)c2C(=O)C2=C(O)[C@]3(O)C(=O)C(C(N)=O)=C(O)[C@@H](N(C)C)[C@@H]3[C@@H](O)[C@@H]21` [DOXYCYCLINE], the IC50 in the data set with Hemozoin is > 1000 µM.

In the case of `COc1ccc2nc3cc(Cl)ccc3c(Nc3cc(CN4CCCC4)c(O)c(CN4CCCC4)c3)c2n1` [PYRONARIDINE], in the data set on Hemozoin, the IC50 turned out to be 2.2 µM.

`COc1ncnc(NS(=O)(=O)c2ccc(N)cc2)c1OC` [SULFADOXINE]: the IC50 in the data set with Hemozoin is > 1000 µM.

(Values after ChEMBL document CHEMBL5149972, “Novel Antimalarial Tetrazoles and Amides Active against the Hemoglobin Degradation Pathway in Plasmodium falciparum” (J Med Chem, 2021).)
